Usually Cmax stands for the maximum level reached in the sampled fluid or tissue. By AUC is commonly meant the area under the concentration-time curve, a measure of exposure.

Consider six molecules from ChEMBL document CHEMBL4811219 (Eur J Med Chem, 2021).

What all share (assay type): ADME, organism-based
What all share (conditions): in vivo

A short description of series [1]: Cmax in CD-1 mouse at 10 mg/kg, ip upto 7 hrs by LC-MS/MS analysis. Also noted: route intraperitoneal, dose 10 mg/kg, time <=7. In short, it runs like this:
(§1)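 Female CD-1 mice, single dose of 10 mg/kg i.p. or 20 mg/kg p.o., in 20% DMSO/50% PEG-400/30% PBS. Blood was sampled at 0.5, 2, 4 and 7 h and plasma assayed by LC-MS/MS (ESI positive MRM). Parameters are noncompartmental, mean of N=3.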

A short description of series [2]: Cmax in CD-1 mouse at 20 mg/kg, po upto 7 hrs by LC-MS/MS analysis. Also noted: route oral, dose 20 mg/kg, time <=7. In short, it runs like this:
as §1

The nature of series [3]: Observed AUC (0-7 hrs) in CD-1 mouse at 10 mg/kg, ip by LC-MS/MS analysis. Also noted: time < 7 hr, route intraperitoneal, dose 10 mg/kg.
Series [4] can be described thus: Observed AUC (0-7 hrs) in CD-1 mouse at 20 mg/kg, po by LC-MS/MS analysis. More on the design: time < 7 hr, route oral, dose 20 mg/kg.

For the molecule `CC(Sc1nc2nn(C3COC3)cc2c(=O)n1-c1ccccc1)c1ccccn1` (stereo not drawn), the Cmax in series [1] stood at 3.3 µM; in series [2], 3.9 µM.
Turning to `CC(Sc1nc2c(cnn2C)c(=O)n1-c1ccccc1)c1ccccn1` (stereo not drawn), the Cmax in series [1] worked out at 3.9 µM; in series [2] it was 7.3 µM. Further, the results for the exposure (AUC) in series [3] and in series [4] were 7.9 µM·h and 17.4 µM·h, respectively.
Take `CC(Sc1nc2nn(C3COC3)cc2c(=O)n1-c1ccccc1)c1ccccc1` (stereo not drawn): the highest level in series [1] (Cmax) was 7.9 µM. Also, the AUC in series [3] came out at 19.5 µM·h.
In turn, `C[C@@H](Sc1nc2c(cnn2C)c(=O)n1-c1ccccc1)c1ccccc1` yielded a peak concentration (Cmax) in series [1] of 0.3 µM. Also, in series [3], the AUC amounted to 0.7 µM·h.
For the molecule `CC(Sc1nc2nn(C3(C)COC3)cc2c(=O)n1-c1ccccc1)c1ccccc1` (stereo not drawn), the highest concentration (Cmax) in series [1] and in series [2] was 7 µM each time. In addition, the figures for the AUC in series [3] and in series [4] were 23 µM·h and 23.3 µM·h, respectively.
On to `CC(Sc1nc2c(cnn2C)c(=O)n1-c1ccccc1)c1ccccc1` (stereo not drawn), for which the peak concentration (Cmax) was found to be 2.3 µM in series [1] and 0.8 µM in series [2]. Moreover, the area under the curve (AUC) was 4.9 µM·h in series [3] and 3.9 µM·h in series [4].
